# High-throughput results from PubChem.
# MT1-MMP act inh = blocks activation of human MT1-MMP; HT1080 RFP-PRO-GFP cells, GFP/RFP ratio fluorescence, overnight; percent of plate control window, DMSO zero; GFP/RFP ratio change, % at 20 µM; hit rate 0.061% among 360,000; AID 651647;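 active = GFP/RFP ratio change of at least 30% with cell ATP level not reduced by more than half and red fluorescence within 50% of control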
#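 Assay system: RFP-PRO-GFP reporter HT1080 cells; read-out basis: GFP/RFP fluorescence ratio; benchmarks: DMSO wells and RFP-L50D-GFP cells; doses: 20 µM single dose, 1% DMSO; schedule: overnight cell settling, then overnight compound exposure, 37 °C, 5% CO2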
# VLA-4 inh = inhibition in a human VLA-4 binding assay; P13612; VLA-4 expressing cells, ligand binding flow cytometry; inhibition, % (about 7 µM as worked out from the volumes in the protocol); hit rate 0.2% among 330,000; AID 2557; in the data active = inhibition above about 50%
# Target sequence (P13612 whole entry, looked up): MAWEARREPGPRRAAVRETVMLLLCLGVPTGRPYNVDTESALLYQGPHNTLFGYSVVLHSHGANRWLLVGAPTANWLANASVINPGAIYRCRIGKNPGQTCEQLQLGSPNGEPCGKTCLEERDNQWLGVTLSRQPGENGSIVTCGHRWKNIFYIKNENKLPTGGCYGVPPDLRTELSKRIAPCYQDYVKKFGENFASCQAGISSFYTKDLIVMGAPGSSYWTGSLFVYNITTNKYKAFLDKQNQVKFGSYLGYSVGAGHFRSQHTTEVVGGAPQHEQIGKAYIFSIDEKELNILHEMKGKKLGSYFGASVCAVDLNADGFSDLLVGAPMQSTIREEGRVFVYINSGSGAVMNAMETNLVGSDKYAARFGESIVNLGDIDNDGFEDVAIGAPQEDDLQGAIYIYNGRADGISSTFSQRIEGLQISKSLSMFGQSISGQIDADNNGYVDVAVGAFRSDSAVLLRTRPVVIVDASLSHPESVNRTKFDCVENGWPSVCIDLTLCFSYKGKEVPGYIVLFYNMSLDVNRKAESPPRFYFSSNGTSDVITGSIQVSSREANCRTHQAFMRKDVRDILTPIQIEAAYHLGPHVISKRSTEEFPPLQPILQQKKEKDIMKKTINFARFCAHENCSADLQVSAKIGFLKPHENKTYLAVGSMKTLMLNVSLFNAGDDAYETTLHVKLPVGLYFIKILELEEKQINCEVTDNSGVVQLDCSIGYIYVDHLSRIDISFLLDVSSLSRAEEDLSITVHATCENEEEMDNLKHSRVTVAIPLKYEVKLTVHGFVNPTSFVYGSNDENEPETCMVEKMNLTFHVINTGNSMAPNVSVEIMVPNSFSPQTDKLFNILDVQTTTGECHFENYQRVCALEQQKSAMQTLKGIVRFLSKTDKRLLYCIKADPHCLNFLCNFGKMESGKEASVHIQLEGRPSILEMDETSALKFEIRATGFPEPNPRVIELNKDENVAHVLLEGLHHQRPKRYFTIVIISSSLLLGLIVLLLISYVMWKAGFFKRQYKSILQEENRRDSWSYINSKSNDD
# ABCB6 inh 2 = inhibitors of human ABC transporter ABCB6; Q9NP58; K562-ABCB6 porphyrin accumulation, flow cytometry, 1 h; stronger effect = lower value; fluorescence ratio to DMSO, % at 10 µM; hit rate 0.19% among 360,000; AID 602162;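 active = fluorescence ratio to DMSO below 75%, the collection mean minus 3 SD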;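 also: signal is porphyrin accumulated inside mitochondria; 100% equals median channel fluorescence of DMSO control wells; lower ratio means ABCB6 inhibition with less porphyrin fluorescence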
# Exocytosis inh = blocks lytic granule exocytosis; TALL-104 LAMP-1 surface exposure, flow cytometry; cells stimulated with thapsigargin and PMA; inhibition, % at 10 µM; hit rate 0.66% among 360,000; AID 651702;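 active = inhibition above about 55%, limit read from the data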
# DAGLB inh = blocks human DAGLB lipase activity. Q8NCG7. HEK293T DAGLB membrane lysate, EnzChek fluorogenic substrate. inhibition, % at 5.17 µM. hit rate 0.059% among 340,000. AID 504411; in the data active = inhibition above about 34%;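 also: 0% = enzyme with vehicle and 100% = wells lacking enzyme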
# FGF22 binding = binders of recombinant human FGF22 by thermal shift. SYPRO orange fluorescence; percent of sucrose octasulfate shift, DMSO zero. activity (Tm shift, normalised), % at 9.99 µM. hit rate 1.5% among 340,000;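 active = mean Tm shift, scaled 0 neutral to 100 positive control, at about 1.3% or above, every replicate too, limit read from the data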
# Exocytosis CP01 = lytic granule exocytosis inhibition. shares compounds with Exocytosis inh. TALL-104 cells, LAMP-1 externalization, flow cytometry; stimulated with PMA plus thapsigargin. inhibition, % at 10 µM. hit rate 11% among 1,500. AID 651954; in the data active = inhibition above about 60%;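 also: 0% = stimulated vehicle wells and 100% = unstimulated wells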
# An asterisk follows results filed as active; . = not tested or not shown. Only some compounds are listed: those with a hit (about 2% of all), similar ones and a draw of the others.
SMILES,MT1-MMP act inh,VLA-4 inh,ABCB6 inh 2,Exocytosis inh,DAGLB inh,FGF22 binding,Exocytosis CP01
O=C(CCN1CCc2ccccc2C(c2ccccc2)C1)c1ccc2c(c1)OCCO2 (stereo not given),2.5,10.3,97.0,95.8*,-3.0,.,81.0*
CN(C)C(=O)C[C@@H]1C[C@H]2c3cc(NC(=O)NC4CCCC4)ccc3O[C@H]2[C@@H](CO)O1,.,.,.,.,.,-0.5,.
c1ccc(CNc2nc(NCC3CC3)nc3cc(-c4ccccc4)sc23)cc1,1.6,.,94.0,71.1*,.,0.0,94.6*
COc1ccc(S(=O)(=O)Nc2ccc3c(c2)CC(=O)N([C@@H](C)CO)C[C@@H](C)[C@H](CN(C)Cc2ccc(C(=O)O)cc2)O3)cc1,.,.,.,.,.,-0.1,.
COc1ccc(CN2CCN(c3ncnc4scc(-c5ccc(F)cc5)c34)CC2)cc1,-8.5,4.9,97.0,60.5*,-6.1,-0.1,0.8
COCC1CCCN(Cc2cn(Cc3ccccc3)nc2-c2cc3ccccc3o2)C1 (stereo not given),-1.9,6.8,87.0,70.4*,-3.6,0.0,-4.6
C[C@H](CO)N1C[C@H](C)[C@H](CN(C)S(=O)(=O)c2ccc(F)cc2)Oc2c(NC(=O)c3ccc(-c4nccs4)cc3)cccc2C1=O,.,.,.,.,.,-0.7,.
Cc1csc2sc(-c3ccnc(SCC(=O)NCc4ccccc4)n3)c(C)c12,0.2,5.8,101.0,66.1*,-3.6,0.3,-11.3
CSc1ccc2c(c1)C(N1CCN(C)CC1)Cc1ccc(F)cc1S2 (stereo not given),-16.9,-0.7,101.0,69.4*,.,0.0,39.1
COc1ccc(S(=O)(=O)Nc2ccc3c(c2)C(=O)N([C@@H](C)CO)C[C@@H](C)[C@@H](CN(C)C(=O)CCC(F)(F)F)OCCCC[C@@H](C)O3)cc1,.,.,.,.,.,-0.4,.
O=C(N[C@@H](Cc1ccccc1)C(=O)O)c1ccc(C(F)(F)F)cc1,-0.8,19.9,99.0,84.5*,5.2,-0.1,-3.1
O=C(C1CC1)N1CC2(C1)[C@H](c1ccccc1)[C@H](CO)N2CCC(F)(F)F,.,.,.,.,.,0.1,.
O=C(CCC(=O)Nc1ccccc1)N/N=C/c1ccncc1,2.5,-13.4,78.0,-3.7,-2.4,0.3,.
CC1=NOC(=O)/C1=C\c1ccc(-c2ccc(Cl)c(C(=O)O)c2)o1,-4.6,.,98.0,1.5,3.1,0.2,.
CC1CCC(C(O)(C(=O)c2ccccc2)c2ccccc2)C(=O)C1 (stereo not given),-1.7,.,97.0,-3.9,-12.7,0.1,.
COc1ccc2c3c([nH]c2c1)[C@H](CO)N(C(=O)Nc1c(C)noc1C)CC31CCN(CC2CCCC2)CC1,.,.,.,.,.,0.1,.
CCOC(=O)Cn1c(=O)oc2cc(S(=O)(=O)N(C)c3ccc(OC)cc3)ccc21,0.8,4.8,99.0,59.3*,-1.1,0.0,-4.3
COc1ccc(NC(=O)N(C)C[C@@H]2OCc3ccccc3-c3ccccc3C(=O)N([C@H](C)CO)C[C@@H]2C)cc1,.,.,.,.,.,0.0,.
CS(=O)(=O)c1ccc2nc(NC(=O)CCNC(=O)c3ccccc3Cl)sc2c1,-5.1,9.5,100.0,-1.4,5.7,0.3,.
CC(=O)Nc1cccc(-n2c(=O)n(Cc3ccccc3)c(=O)c3[nH]cnc32)c1,-7.0,-7.1,98.0,55.5*,-1.5,0.2,-3.5
O=C(C[C@H]1C=C[C@H](NC(=O)C2CC2)[C@@H](CO)O1)NC1CCC1,.,.,.,.,.,0.0,.
C[C@H](CO)N1C[C@H](C)[C@H](CN(C)S(=O)(=O)c2ccc(F)cc2)Oc2ccc(NC(=O)Cc3ccccc3)cc2C1=O,.,.,.,.,.,-0.2,.
C[C@@H]1CCCCO[C@@H](CN(C)S(=O)(=O)c2cn(C)cn2)[C@H](C)CN([C@H](C)CO)C(=O)c2cc(NC(=O)Cc3ccccc3)ccc2O1,.,.,.,.,.,0.2,.
COc1ccc(N=c2ssnc2Cl)cc1,2.2,-10.5,106.0,1.8,1.4,.,.
COc1ccc(NC(=O)Nc2cccc3c2O[C@@H](CN(C)C(=O)NC2CCCCC2)[C@@H](C)CN([C@H](C)CO)C3=O)cc1,.,.,.,.,.,0.2,.
C[C@H]1CN([C@@H](C)CO)C(=O)c2cc(NC(=O)C3CC3)ccc2O[C@@H]1CN(C)Cc1ccc(C(F)(F)F)cc1,.,.,.,.,.,-0.3,.
COc1ccc(-c2nc(N)nc(C)c2-c2ccc(Cl)cc2)c(O)c1,-2.9,17.3,100.0,61.4*,-3.7,0.2,-8.9
